pEC50, pIC50, pKi: −log10 of the molar value. The source made the active and inactive calls. The calls are words filed in the database; no cut-off is given here.

2 compounds from ChEMBL document CHEMBL4229456, “Salicylic Acid Derivatives Inhibit Oxalate Production in Mouse Hepatocytes with Primary Hyperoxaluria Type 1” (J Med Chem, 2018) can be followed below.

Series [1] deals with T1, 2-Hydroxyacid oxidase 1 (Mus musculus, UniProt Q9WU19).
T1 sequence (Q9WU19 whole entry): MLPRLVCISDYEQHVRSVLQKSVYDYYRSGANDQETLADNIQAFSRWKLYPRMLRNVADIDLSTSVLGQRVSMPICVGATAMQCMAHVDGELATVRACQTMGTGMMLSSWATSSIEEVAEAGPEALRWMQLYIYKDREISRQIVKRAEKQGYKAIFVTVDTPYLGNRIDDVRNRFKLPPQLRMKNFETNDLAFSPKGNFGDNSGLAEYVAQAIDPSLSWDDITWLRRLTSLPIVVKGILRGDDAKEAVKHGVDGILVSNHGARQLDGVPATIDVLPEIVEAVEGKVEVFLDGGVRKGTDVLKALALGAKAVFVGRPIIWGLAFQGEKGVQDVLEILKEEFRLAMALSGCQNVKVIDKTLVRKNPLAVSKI
Description: Inhibition of glycolate oxidase in C57BL/6 Agxt1-/- mouse hepatocytes using glycolate as substrate assessed as reduction in oxalate production after 48 hrs. It counts as cell-based. The gist of the method: (§1)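 Agxt1-/- hepatocytes from male C57BL/6 mice, 3.0x10^5 cells/well, in Williams E with 5% FBS and insulin/hydrocortisone. After 5 h, switched to serum-free medium and treated across a dose range with 5 mM glycolate. Medium harvested at 24, 48 and 72 h; oxalate measured by oxalate oxidase/HRP kit (MBTH/DMAB dye, 595 nm). EC50 from nonlinear regression of log concentration.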

Series [2] has as its target T1, 2-Hydroxyacid oxidase 1. Description: Inhibition of mouse recombinant glycolate oxidase expressed in Escherichia coli using glycolate as substrate by Dixon plot and Cornish-Bowden plot analysis. The method, boiled down:
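Recombinant mGO held at constant enzyme concentration and tested with increasing inhibitor at several glycolate concentrations in the HRP/DCIP 515 nm assay. Inhibition type read from Cornish-Bowden and Dixon plots; Ki taken as the intersection of the lines.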

Series [3] has as its target T2, 2-Hydroxyacid oxidase 1 (Mus musculus) (UniProt Q9WU19).
T2 sequence (whole entry): T1 sequence (Q9WU19 whole entry)
Description: Inhibition of mouse recombinant glycolate oxidase expressed in Escherichia coli at 25 uM using glycolate as substrate after 1 min by sulfonated DCIP dye-based assay relative to control.

For series [4], the target named is T1, 2-Hydroxyacid oxidase 1. Description: Inhibition of glycolate oxidase in C57BL/6 Agxt1-/- mouse hepatocytes using glycolate as substrate assessed as reduction in oxalate production after 24 hrs. Type of series: cell-based. The gist of the method: as §1
Series [5] concerns the target T2, 2-Hydroxyacid oxidase 1 (Mus musculus). Description: Potency index, ratio of EC50 for CCPST to EC50 for test compound for inhibition of glycolate oxidase in C57BL/6 Agxt1-/- mouse hepatocytes using glycolate as substrate assessed as reduction in oxalate production after 24 to 72 hrs. It counts as cell-based.
The nature of series [6]: Half life in mouse liver microsomes at 2 uM in presence of NADPH by LC-HRMS method. It counts as ADME, microsome. On the technique in general: Liver microsomes are vesicles of endoplasmic reticulum, rich in cytochrome P450 enzymes.
For series [7], the target named is T1, 2-Hydroxyacid oxidase 1. Description: Inhibition of glycolate oxidase in C57BL/6 Agxt1-/- mouse hepatocytes using glycolate as substrate assessed as reduction in oxalate production after 72 hrs. Type of series: cell-based. The gist of the method: as §1
In series [8] the target is T1, 2-Hydroxyacid oxidase 1. Description: Inhibition of mouse recombinant glycolate oxidase expressed in Escherichia coli using glycolate as substrate by sulfonated DCIP dye-based assay. The gist of the method: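 Purified recombinant mGO (10 µL at 0.1 µg/µL) with saturating glycolate (22.2 mM) in 50 mM potassium phosphate pH 7. Compound at 0.2 µM–0.2 mM; H2O2 detected by HRP-coupled sulfonated DCIP/4-aminoantipyrine dye at 515 nm. IC50 from nonlinear dose-response fitting.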

For series [9], the system named is Hepatocyte. Description: Cytotoxicity against C57BL/6 Agxt1-/- mouse hepatocytes after 24 to 48 hrs by Celltiter reagent based assay. Type of series: cell-based. The method, boiled down:
(§2)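 Agxt1-/- hepatocytes (male C57BL/6, collagenase perfusion) seeded at 1.0x10^4 cells/well in 96-well plates and given the same compound concentrations as the 6-well oxalate cultures. At each time point, CellTiter 96 AQueous One reagent was added and incubated 2 h at 37°C, 5% CO2, with absorbance read at 493 nm.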

Series [10] concerns the target T2, 2-Hydroxyacid oxidase 1 (Mus musculus). The series can be described thus: Inhibition of glycolate oxidase in C57BL/6 Agxt1-/- mouse hepatocytes using glycolate as substrate assessed as relative oxalate level at 10 uM after 24 hrs. Type of series: cell-based. The method, boiled down:
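Primary Agxt1-/- mouse hepatocytes in 6-well plates, serum-free Williams E with 5 mM glycolate, treated with 10 µM compound. Excreted oxalate measured 24 h later by oxalate oxidase–HRP colorimetric kit (595 nm) and expressed relative to untreated control. Mean ± SD, n = 3, one-way ANOVA.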

Series [11] has the same target. The series can be described thus: Inhibition of glycolate oxidase in C57BL/6 Agxt1-/- mouse hepatocytes using glycolate as substrate assessed as reduction in oxalate production at 12.5 uM after 48 hrs post treatment relative to control. It counts as cell-based. The gist of the method: (§3)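 Agxt1-/- primary hepatocytes (3.0x10^5 cells/well), serum-free Williams E with 5 mM glycolate, treated at the stated concentrations. Medium oxalate quantified at the stated time by oxalate oxidase kit (H2O2/HRP, MBTH and DMAB, 595 nm) and expressed relative to control.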

Series [12] has the same target. Description: Inhibition of glycolate oxidase in C57BL/6 Agxt1-/- mouse hepatocytes using glycolate as substrate assessed as reduction in oxalate production at 6.25 uM after 24 hrs post treatment relative to control. Type of series: cell-based. The gist of the method:
as §3

Series [13] shares this target. The series can be described thus: Potency index, ratio of EC50 for CCPST to EC50 for test compound for inhibition of glycolate oxidase in C57BL/6 Agxt1-/- mouse hepatocytes using glycolate as substrate assessed as reduction in oxalate production after 24 hrs. It counts as cell-based.
The target is the same in series [14]. The series can be described thus: Inhibition of glycolate oxidase in C57BL/6 Agxt1-/- mouse hepatocytes using glycolate as substrate assessed as reduction in oxalate production at 12.5 uM after 24 hrs post treatment relative to control. It counts as cell-based. The gist of the method: as §3
Series [15] has the same target. Description: Inhibition of glycolate oxidase in C57BL/6 Agxt1-/- mouse hepatocytes using glycolate as substrate assessed as reduction in oxalate production at 2.5 uM after 24 hrs post treatment relative to control. Type of series: cell-based. The method, boiled down: as §3
A short description of series [16]: Drug metabolism in mouse liver microsomes assessed as metabolite formation at 2 uM in presence of NADPH after 60 mins by LC-HRMS method. Type of series: ADME, microsome. As to conditions: 1 h.
Another series concerns Armoracia rusticana. The series can be described thus: Inhibition of horseradish peroxidase at 20 uM after 1 min by sulfonated-DCIP dye based assay. The gist of the method: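 HRP counter-screen without mGO or glycolate: H2O2 (10 µL of 1:10 000) with HRP, sulfonated DCIP and 4-aminoantipyrine under mGO assay conditions, compound added from 1 mM DMSO stock. Absorbance read at 515 nm after 1 min, compared with an H2O2 standard curve. Run in duplicate.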

Series [17] concerns Hepatocyte. The series can be described thus: Cytotoxicity against C57BL/6 Agxt1-/- mouse hepatocytes at 80 uM after 24 to 48 hrs by Celltiter reagent based assay. It counts as cell-based. The gist of the method: as §2
In series [18] the target is T2, 2-Hydroxyacid oxidase 1 (Mus musculus). The series can be described thus: Inhibition of glycolate oxidase in C57BL/6 Agxt1-/- mouse hepatocytes using glycolate as substrate assessed as reduction in oxalate production at 5 uM after 72 hrs post treatment. It counts as cell-based. The gist of the method: as §3
Series [19] is described as follows: Activity against horseradish peroxidase by oxalate detection based assay.

Take `O=Cc1ccc(-c2ccc(O)c(C(=O)O)c2)o1`: the pEC50 is 5.08 at 2-Hydroxyacid oxidase 1 [1], 5.46 at 2-Hydroxyacid oxidase 1 [4] and 4.95 on 2-Hydroxyacid oxidase 1 [7]. For the same compound, the pKi on 2-Hydroxyacid oxidase 1 [2] was 4.33. For the same compound, the inhibition in series [3] is 42.7%; in series [11] it was 62.3%; in series [12] it was 67.3%; in series [14], 106%. Besides, the Ratio EC50 was 7 in series [5] and 5 in series [13]. Also, the half-life at 2 µM in [6] came to 13.3 min. Further, the pIC50 on 2-Hydroxyacid oxidase 1 [8] is 4.42. Also, the Activity result in the series on Hepatocyte [9] is on record as “Non-Toxic”. The fold change (FC) in series [10] was 0.

`O=C(O)c1cc(-c2ccco2)ccc1O`: the pEC50 at 2-Hydroxyacid oxidase 1 [1] is 5.10; at 2-Hydroxyacid oxidase 1 [4], 5.44; on 2-Hydroxyacid oxidase 1 [7], 5.04; in series [19] it was 4.74. Moreover, the inhibition amounted to 26.5% in series [15] and 12.6% with Armoracia rusticana. Further, the Ratio EC50 in series [5] is 7. Moreover, the half-life at 2 µM in [6] was 61.9 min. For the same compound, in series [16], the Drug metabolism result is reported as “Metabolite_Notdetected”. Further, the fold change (FC) in series [10] turned out to be 0. For the same compound, the Activity result with Hepatocyte [17] is “Toxic”. For the same compound, the inhibition result in series [18] is “Active”.

One may read the pEC50 as the negative decadic logarithm of the EC50, by convention in mol/L. Usually pKi stands for −log10 of the Ki, conventionally taken in molar units. One may read the inhibition as the drop in the measured response relative to a control, in per cent. In general, half-life refers to how long it takes for the measured level to halve. Usually pIC50 stands for −log10 of the IC50, conventionally taken in molar units.
